Here are results for five molecules from ChEMBL document CHEMBL3792364, “Identification and biological activity of 6-alkyl-substituted 3-methyl-pyridine-2-carbonyl amino dimethyl-benzoic acid EP4 antagonists” (Bioorg Med Chem Lett, 2016).

pIC50: −log10 of the molar value. In brackets after ≈: the same amount, converted by molar mass.

The target of data set [1] is T1, Prostaglandin E2 receptor EP4 subtype (Homo sapiens, UniProt P35408). Put plainly: Antagonist activity against EP4 in human whole blood assessed as reversal of PGE2-mediated suppression of LPS-induced TNF-alpha production preincubated for 30 mins followed by LPS stimulation measured after 20 to 24 hrs by enzyme immunoassay. Type of data set: tissue-based. In short, it runs like this: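 Pooled blood from donors free of NSAIDs or celecoxib for 48 h and of glucocorticoids for 2 weeks. Blood pretreated 30 min at 37 °C, 5% CO2 with compound in DMSO (7-point curve, triplicate). LPS […] ± 10 nM PGE2 (final) added, then incubated 20–24 h. Plasma TNFα read at A450-A650. IC50 from sigmoidal nonlinear fit; geometric mean of independent runs.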
T1 sequence (P35408 whole entry): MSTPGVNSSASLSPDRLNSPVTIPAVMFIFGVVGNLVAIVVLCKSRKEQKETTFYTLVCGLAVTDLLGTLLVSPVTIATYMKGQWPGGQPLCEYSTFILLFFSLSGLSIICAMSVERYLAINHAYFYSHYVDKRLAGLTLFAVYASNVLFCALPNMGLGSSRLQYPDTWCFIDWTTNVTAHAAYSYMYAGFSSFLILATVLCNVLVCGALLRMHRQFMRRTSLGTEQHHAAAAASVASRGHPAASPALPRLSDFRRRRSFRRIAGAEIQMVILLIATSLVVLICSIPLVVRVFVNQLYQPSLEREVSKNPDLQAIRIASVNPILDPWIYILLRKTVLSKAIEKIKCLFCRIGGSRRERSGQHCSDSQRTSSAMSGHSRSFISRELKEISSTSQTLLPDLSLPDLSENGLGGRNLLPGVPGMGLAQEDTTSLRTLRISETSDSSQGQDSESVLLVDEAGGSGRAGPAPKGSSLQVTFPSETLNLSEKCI

The target of data set [2] is T1, Prostaglandin E2 receptor EP4 subtype. Put plainly: Antagonist activity against human EP4 expressed in HEK293 cells assessed as inhibition of PGE2-stimulated production of cAMP incubated for 20 mins by HTRF assay. In kind it is functional, cell-based.
Data set [3] in a line: Aqueous solubility of compound at pH 6 at 2 mM after 20 hrs by HPLC. The note with it: aqueous medium. Type of data set: physicochemical. In short, it runs like this: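 Samples in DMSO dried 12 h, then redissolved at pH 6 at a 2 mM target concentration. Stirred 20 h, filtered through 0.7 µm GF filter. Filtrate concentration measured by HPLC against a DMSO standard curve.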

With `Cc1ccc(N2CCCC(CO)C2)nc1C(=O)Nc1c(C)cc(C(=O)O)cc1C` (stereo not drawn), the pIC50 in data set [1] is 5.84; in data set [2] it was 7.78. In the case of `Cc1ccc(N2CCC(O)CC2)nc1C(=O)Nc1c(C)ccc(C(=O)O)c1C`, the pIC50 is 5.84 in data set [1] and 7.71 in data set [2]. Moreover, in data set [3], the solubility at 20 h, 2000 µM was 784 µg/mL (≈ 2040 µM).

In the case of `Cc1ccc(N2CCC(CO)C2)nc1C(=O)Nc1c(C)cc(C(=O)O)cc1C` (stereo not drawn), the pIC50 in data set [2] was 7.08. As for `Cc1ccc(N2CCC(C)(O)CC2)nc1C(=O)Nc1c(C)ccc(C(=O)O)c1C`, the pIC50 in data set [2] is 7.06. Turning to `COC1CCN(c2ccc(C)c(C(=O)Nc3c(C)cc(C(=O)O)cc3C)n2)CC1`, the pIC50 in data set [2] was 7.01.
